In data set [1] the target is T1, hERG (KCNH2) (Homo sapiens, UniProt Q12809). Description: Inhibition of human ERG at 3 uM relative to control.
Data set [2] deals with Mycobacterium tuberculosis. Description: Antimycobacterial activity against Mycobacterium tuberculosis H37Rv assessed as bacterial growth inhibition incubated for 10 days under anerobic condition followed by incubation under ambient gaseous condition for […] by low oxygen recovery assay. It counts as functional. In short, it runs like this: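 Read-out is MIC90, the lowest concentration giving 90% growth inhibition of M.tb H37Rv, in µg/mL. Bacteria were held under non-replicating, low-oxygen conditions (LORA).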

In data set [3] the test system is Mycobacterium tuberculosis. Description: Antimycobacterial activity against Mycobacterium tuberculosis H37Rv assessed as bacterial growth inhibition under replicating, aerobic condition by microplate Alamar blue assay. The class given is functional. In short, it runs like this: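 Read-out is MIC90, the lowest concentration giving 90% growth inhibition of M.tb H37Rv, in µg/mL. Bacteria were grown under aerobic, replicating conditions (MABA).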
Background: Resazurin is reduced to fluorescent resorufin, in cell work by metabolically active cells.

Data set [4] is described as follows: Clearance in CD-1 mouse at 2 to 3 mg/kg, iv administered as single bolus dose. It counts as ADME, organism-based. To be noted: in vivo. In short, it runs like this: (§1)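 Male CD-1 mice received a single intravenous bolus at 2–3 mg/kg. Reported values are IV clearance and the apparent volume of distribution during the terminal phase, in L/kg.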
The nature of data set [5]: Intrinsic clearance in human liver microsomes assessed per mg protein. The class given is ADME, Microsome. The note with it: read-out: CLH. In short, it runs like this:
(§2)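 Clearance of compound by human or mouse liver microsomes, expressed as µL/min/mg protein.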
In general terms: Liver microsomes are a subcellular fraction often used to study metabolism.

The test system of the next data set is Vero. Description: Cytotoxicity against African green monkey Vero cells assessed as reduction in cell viability incubated for 72 hrs by […] assay. The class given is cell-based. To be noted: Chlorocebus sabaeus. For orientation: Tetrazolium assays rely on reduction of a dye to a coloured formazan, in cell work by metabolically active cells.
The target of data set [6] is Voltage-gated inwardly rectifying potassium channel KCNH2 (Homo sapiens, UniProt Q12809). Description: Inhibition of human ERG.
Chain of Voltage-gated inwardly rectifying potassium channel KCNH2 (Q12809 whole entry): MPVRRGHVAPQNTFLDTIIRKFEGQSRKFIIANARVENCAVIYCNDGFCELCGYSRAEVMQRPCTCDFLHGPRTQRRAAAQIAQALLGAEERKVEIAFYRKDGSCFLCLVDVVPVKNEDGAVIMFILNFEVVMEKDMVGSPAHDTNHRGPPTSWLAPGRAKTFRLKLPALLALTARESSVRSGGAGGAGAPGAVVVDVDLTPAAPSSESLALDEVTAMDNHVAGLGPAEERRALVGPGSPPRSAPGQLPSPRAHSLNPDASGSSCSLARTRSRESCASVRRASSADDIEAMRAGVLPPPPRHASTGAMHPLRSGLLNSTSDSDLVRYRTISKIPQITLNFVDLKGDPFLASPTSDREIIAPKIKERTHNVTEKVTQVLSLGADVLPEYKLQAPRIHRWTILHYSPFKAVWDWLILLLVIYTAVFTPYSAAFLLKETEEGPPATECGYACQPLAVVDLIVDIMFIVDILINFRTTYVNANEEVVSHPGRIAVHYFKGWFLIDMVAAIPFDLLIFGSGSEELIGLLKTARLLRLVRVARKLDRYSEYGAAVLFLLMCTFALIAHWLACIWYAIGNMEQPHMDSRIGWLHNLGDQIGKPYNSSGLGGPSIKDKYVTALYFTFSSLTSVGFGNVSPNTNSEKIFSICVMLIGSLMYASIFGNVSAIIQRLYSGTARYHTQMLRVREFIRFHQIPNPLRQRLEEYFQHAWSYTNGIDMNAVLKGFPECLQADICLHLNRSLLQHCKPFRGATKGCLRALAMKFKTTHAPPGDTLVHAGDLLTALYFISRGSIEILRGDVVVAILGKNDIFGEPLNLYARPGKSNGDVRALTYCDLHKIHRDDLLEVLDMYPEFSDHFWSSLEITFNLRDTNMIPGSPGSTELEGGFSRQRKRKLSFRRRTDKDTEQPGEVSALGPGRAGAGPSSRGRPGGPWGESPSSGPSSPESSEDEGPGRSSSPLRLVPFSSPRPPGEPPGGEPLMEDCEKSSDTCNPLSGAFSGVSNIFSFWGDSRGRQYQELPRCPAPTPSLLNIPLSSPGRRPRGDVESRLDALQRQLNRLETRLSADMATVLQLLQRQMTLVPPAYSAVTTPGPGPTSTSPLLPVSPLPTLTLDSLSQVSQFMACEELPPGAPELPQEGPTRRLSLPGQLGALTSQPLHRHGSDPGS
The nature of data set [7]: AUC (0 to infinity) in CD-1 mouse at 10 mg/kg, po via gavage administered as single dose. It counts as ADME, organism-based. Details: dose 10 mg/kg, route oral, time infinity. The note with it: in vivo. In short, it runs like this: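 Male CD-1 mice given a single 10 mg/kg dose by oral gavage. Exposure is reported as area under the curve from 0 to infinity in µg*h/mL.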

Data set [8] can be described thus: Oral bioavailability in CD-1 mouse at 10 mg/kg administered via gavage as single dose. To be noted: in vivo. The class given is ADME, organism-based.
A short description of data set [9]: Intrinsic clearance in mouse liver microsomes assessed per mg protein. It counts as ADME, Microsome. The note with it: read-out: CLH. In short, it runs like this:
as §2

The nature of data set [10]: Apparent volume of distribution during terminal phase in CD-1 mouse at 2 to 3 mg/kg, iv administered as single bolus dose. The class given is ADME, organism-based. The note with it: in vivo. The essentials:
as §1

The target in data set [11] is T1, hERG (KCNH2). Description: Inhibition of human ERG at 10 uM relative to control.
The nature of data set [12]: Protein binding in human plasma. The note with it: read-out: PPB. The class given is ADME, cell-free.

In brackets after ≈: the same amount, converted by molar mass.

T1 sequence (Q12809 whole entry): as above

In general, inhibition refers to the percentage by which the read-out fell short of the control. The MIC90 is the lowest concentration that inhibits either 90% of growth or 90% of the strains tested, depending on the study. Consider `COc1nc2ccc(Br)cc2cc1[C@@H](c1cccc(C)c1F)[C@@](O)(CCN(C)C)c1cc(SC)nc(SC)c1` (racemic), for which the inhibition at 3 µM on hERG (KCNH2) [1] turned out to be 13%. For the same molecule, the MIC90 in data set [2] is 0.06 µg/mL (≈ 0.0951 µM); in data set [3], less than 0.004 µg/mL.
In general, clearance refers to the volume of plasma or blood freed of the substance per unit of time. A word on the IC50: it is the concentration needed to halve the response being measured. A word on the AUC(0-inf): it is the area under the concentration-time curve extrapolated to infinity. The term bioavailability denotes the share of a dose that reaches the circulation, judged against a reference dose that is usually intravenous. Regarding `COc1nc2ccc(C#N)cc2cc1[C@@H](c1cccc(C)c1F)[C@@](O)(CCN(C)C)c1cc(SC)nc(SC)c1` (racemic), in [4], the clearance is 22 mL/min/kg. Besides, the figures for the microsomal CLint in data set [5] and in data set [9] were 9.2 µL/min/mg and 13 µL/min/mg, respectively. Besides, the MIC90 in data set [2] came out at 0.17 µg/mL (≈ 0.295 µM); in data set [3], 0.02 µg/mL (≈ 0.0347 µM). Also, the IC50 was greater than 10 µg/mL in the data set on Vero and greater than 10 µM in [6]. In [7], this molecule showed an AUC(0-inf) of 2400 ng·h/mL. The bioavailability in [8] was 31%. Besides, the Vz/F in data set [10] is 79 L/kg.
In [4], `CCSc1cc([C@](O)(CCN(C)C)[C@H](c2ccccc2)c2cc3cc(Br)ccc3nc2OC)cc(SCC)n1` (racemic) came in with a clearance of 11 mL/min/kg. The microsomal CLint turned out to be 2.3 µL/min/mg in data set [5] and 17 µL/min/mg in data set [9]. The MIC90 in data set [2] was 0.05 µg/mL (≈ 0.0798 µM); in data set [3] it was 0.02 µg/mL (≈ 0.0319 µM). The IC50 is greater than 10 µg/mL with Vero and greater than 30 µM in data set [6]. The AUC(0-inf) in data set [7] was found to be 4000 ng·h/mL. In addition, the bioavailability in data set [8] is 24%. In [10], the Vz/F was 30 L/kg.
For the molecule `COc1cc([C@](O)(CCN(C)C)[C@@H](c2cc3cc(Br)ccc3nc2OC)c2cccc(C)c2F)cc(OC(F)F)n1` (racemic), the MIC90 in data set [2] is 0.03 µg/mL (≈ 0.0473 µM); in data set [3] it was 0.01 µg/mL (≈ 0.0158 µM). The same molecule registered an inhibition at 10 µM against hERG (KCNH2) [11] of 3%.
Molecule `CCSc1cc([C@](O)(CCN(C)C)[C@@H](c2cc3cc(C#N)ccc3nc2OC)c2cccc(C)c2F)cc(SCC)n1` (racemic) came in with a clearance in data set [4] of 9.4 mL/min/kg. Moreover, the results for the microsomal CLint in [5] and in [9] were 9.1 µL/min/mg and 33 µL/min/mg, respectively. The MIC90 is 0.06 µg/mL (≈ 0.0992 µM) in [2] and less than 0.02 µg/mL in data set [3]. Further, the IC50 in the data set on Vero was greater than 10 µg/mL; in data set [6], greater than 10 µM. Moreover, the AUC(0-inf) in [7] worked out at 4000 ng·h/mL. In data set [8], this molecule returned a bioavailability of 22%. The Vz/F in data set [10] was 41 L/kg.
Molecule `CCSc1cc([C@](O)(CCN(C)C)[C@H](c2cccc(C)c2)c2cc3cc(C#N)ccc3nc2OC)cc(N(C)C)n1` (racemic) gave an inhibition at 3 µM on hERG (KCNH2) [1] of 51%. Further, the MIC90 in [2] turned out to be 0.17 µg/mL (≈ 0.298 µM); in data set [3], 0.12 µg/mL (≈ 0.211 µM).
Molecule `CCSc1cc([C@](O)(CCN(C)C)[C@@H](c2cc3cc(Br)ccc3nc2OC)c2cccc(OC)c2F)cc(SCC)n1` (racemic) displayed a clearance in data set [4] of 3.6 mL/min/kg. Besides, the microsomal CLint in [5] turned out to be 4.9 µL/min/mg; in [9], 12 µL/min/mg. The MIC90 in data set [2] and in data set [3] was less than 0.02 µg/mL throughout. Further, the IC50 with Vero is 6.5 µg/mL (≈ 9.63 µM); in data set [6], greater than 10 µM. In [7], this molecule gave an AUC(0-inf) of 11900 ng·h/mL. The same molecule gave a bioavailability in data set [8] of 25%. Besides, in data set [10], the Vz/F turned out to be 14 L/kg.
The molecule `CCSc1cc([C@](O)(CCN(C)C)[C@H](c2cccc(C)c2)c2cc3cc(Br)ccc3nc2OC)cc(N(C)C)n1` (racemic) showed an inhibition at 3 µM on hERG (KCNH2) [1] of 23%. Also, the MIC90 in data set [2] was found to be 0.12 µg/mL (≈ 0.192 µM); in [3], 0.14 µg/mL (≈ 0.224 µM).
As for `CCSc1cc([C@](O)(CCN(C)C)[C@@H](c2cc3cc(C#N)ccc3nc2OC)c2cccc(OC)c2F)cc(SCC)n1` (racemic), the clearance in [4] came to 29 mL/min/kg. Besides, the values for the microsomal CLint in data set [5] and in data set [9] were 17 µL/min/mg and 27 µL/min/mg, respectively. Besides, the MIC90 was 0.2 µg/mL (≈ 0.322 µM) in [2] and 0.1 µg/mL (≈ 0.161 µM) in data set [3]. In addition, the IC50 in the data set with Vero was greater than 10 µg/mL; in data set [6], greater than 10 µM. Further, the AUC(0-inf) in [7] was determined as 1400 ng·h/mL. The bioavailability in data set [8] was found to be 24%. For the same molecule, the Vz/F in data set [10] stood at 93 L/kg.
As for `CCSc1cc([C@](O)(CCN(C)C)[C@@H](c2cc3cc(Br)ccc3nc2OC)c2cccc3c2OCO3)cc(SCC)n1` (racemic), the clearance in [4] is 3.4 mL/min/kg. In addition, the figures for the microsomal CLint in data set [5] and in data set [9] were 9.5 µL/min/mg and 12 µL/min/mg, respectively. In addition, the figures for the MIC90 in data set [2] and in data set [3] were 0.06 µg/mL (≈ 0.0895 µM) and 0.01 µg/mL (≈ 0.0149 µM), respectively. The IC50 was greater than 10 µg/mL in the data set on Vero and greater than 10 µM in data set [6]. The AUC(0-inf) in data set [7] turned out to be 5500 ng·h/mL. In data set [8], this molecule returned a bioavailability of 11%. Further, in data set [10], the Vz/F is 9.4 L/kg.
For the molecule `COc1cc([C@](O)(CCN(C)C)[C@@H](c2cc3cc(Br)ccc3nc2OC)c2cccc(OC)c2F)cc(OC)n1` (racemic) [TBAJ-587], the microsomal CLint in data set [5] was found to be 2.2 µL/min/mg. Moreover, in [2], the MIC90 is 0.01 µg/mL (≈ 0.0163 µM). Further, the fraction unbound in data set [12] was less than 0.005.
On to `COc1cc([C@](O)(CCN(C)C)[C@@H](c2cc3cc(Br)ccc3nc2OC)c2cc(OC)nc(OC)c2OC)cc(OC)n1` (racemic) [TBAJ-876], for which the fraction unbound in data set [12] is less than 0.005.
For `COc1nc2ccc(Br)cc2cc1[C@@H](c1ccccc1)[C@@](O)(CCN(C)C)c1cccc2ccccc12` [BEDAQUILINE], the MIC90 in data set [2] was 0.06 µg/mL (≈ 0.108 µM); in [3], 0.03 µg/mL (≈ 0.054 µM). Moreover, the AUC(0-inf) in data set [7] is 17400 ng·h/mL. In data set [12], the fraction unbound was less than 0.005.

The values are drawn from ChEMBL document CHEMBL4610003 (Bioorg Med Chem, 2020).
